Bioassay records from PubChem.
Rows were chosen to be rich in hits. Some 2.7% of all compounds tested hit in one or more screens of this group.
Yeast lifespan up: extends the lifespan of yeast | S. cerevisiae growth with nicotinamide, OD615; deaD strain in restrictive glucose medium | inhibition of the nicotinamide effect, % at 10 µM | 130,000 compounds, 0.68% hits;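 active = inhibition above a set limit, placed 3 SD over the median of all compounds, cut at about 26% in these data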;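 note: 0% = nicotinamide-treated wells and 100% = cells grown without nicotinamide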
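Test system: DeaD-strain S. cerevisiae / Buffer or medium: restrictive glucose medium / Also added: nicotinamide 1.5 mM / Doses: one concentration, 10 µM, DMSO 0.25% / Schedule: 48 h at 30 °C / Signal: OD615 measurement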
RAM inhibit: yeast RAM network inhibition. S. cerevisiae dse1pr::URA3 reporter, 5-FOA growth OD615, 2 d; analog-sensitive cbk1-as2 kinase mutant strain. inhibition, % at 50 µM. 190,000 compounds, 1.8% hits. AID 868;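 active = inhibition above a set limit, 3 SD over mean compound inhibition, cut at about 8.4% in these data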;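 note: 0% = DMSO-only wells with no growth and 100% = 10 µM 1-NA-PP1 full growth; inhibition rescues growth on 5-FOA so higher OD means more RAM inhibition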
Yeast growth inh: yeast BB579 growth reduction in restrictive medium | 140,000 compounds, 0.51% hits | inhibition, % at 10 µM | S. cerevisiae BB579 growth, OD615, 48 h | AID 804;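 active = inhibition above a set limit, 3 SD over the mean compound inhibition, cut at about 44% in these data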
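System: DeaD yeast strain BB579; buffer or medium: CSMM-D dextrose restrictive medium; technique: OD at 615 nm; schedule: 4 h cell preincubation, 48 h compound exposure, 30 °C humidified; doses: single 10 µM dose; controls: amphotericin B 10 µg/mL, positive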
SDO1 yeast rescue: sdo1-depleted yeast growth rescue; S. cerevisiae sdo1-depleted JHY4D growth rescue, OD600 30 h; active compounds read high; pdr5 snq2 efflux-pump mutant strain; z-score at 10 µM; 140,000 compounds, 0.21% hits; AID 817;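 active = z-score above 3 at both the 24 hr and the 30 hr optical density reads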;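 note: z-score against mean and SD of all compound wells on the same plate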
* = called active by the depositor; . = no result given.

SMILES	Yeast lifespan up	RAM inhibit	Yeast growth inh	SDO1 yeast rescue
CCSc1cc(N2CCCC2)nc(-c2ccccc2)n1	-5.5	0.0	-26.5	-0.21
CC(=O)OCCNc1cc(SCc2ccco2)c2nonc2c1[N+](=O)[O-]	4.4	9.5*	-44.8	-0.67
CCC(C(=O)OCC(=O)Nc1c(Cl)cccc1Cl)c1ccccc1 (stereo not given)	-0.6	1.3	-4.6	-0.11
CC1(C)CC(=O)C(C(C2=C(O)CC(C)(C)CC2=O)c2cccs2)C(=O)C1 (stereo not given)	32.3	-2.2	-34.0	0.16
CCOC(=O)CSc1ccc(S(=O)(=O)N2CCC(C)CC2)cc1[N+](=O)[O-]	8.3	10.6*	-39.7	-0.53
c1csc(C(c2nnnn2C2CCCC2)N2CCOCC2)c1 (stereo not given)	-14.2	0.1	1.6	0.07
Cc1ccc(C2=NN(C(=O)CCl)C(c3cccs3)C2)o1 (stereo not given)	35.3*	-0.4	-59.7	-1.17
COc1ccc(/C=C2\CN(Cc3ccccc3)C/C(=C\c3ccc(OC)cc3)C2=O)cc1	0.2	10.6*	-17.8	-0.04
Cc1ccnc(SCc2cc(=O)c(OC(=O)c3ccco3)co2)n1	42.4*	0.5	-17.9	0.1
CCOC(=O)C(C)/C(C)=N\Nc1ccc([N+](=O)[O-])cc1[N+](=O)[O-] (stereo not given)	.	-1.6	.	.
COc1ccccc1C(=O)C1CCCN(Cc2cn[nH]c2C2CCCCC2)C1 (stereo not given)	.	0.8	.	.
CN(Cc1ccccc1)C(=O)c1ccco1	.	2.1	.	.
CN1C(=O)C(O)(CC(=O)c2ccccc2O)c2cc(Br)ccc21 (stereo not given)	-9.9	-1.2	53.6*	0.48
O=C(OCC#CCSc1nnc(-c2ccccc2)o1)c1cccs1	-5.3	3.3	-28.0	-0.62
CCC(=O)Oc1ccc(NC(=O)CSCc2ccccc2)cc1	.	0.4	.	.
COc1ccc(NC(=O)Cc2coc3ccc4ccccc4c23)cc1S(=O)(=O)N1CCOCC1	5.0	4.3	-37.9	0.95
O=[N+]([O-])c1cc(C(F)(F)F)cc([N+](=O)[O-])c1NCCCNc1ccc([N+](=O)[O-])c2cccnc12	9.6	9.0*	-34.0	0.95
C/C(=N\Nc1ccc(Cl)cc1)c1ccccn1	-16.6	0.0	92.0*	-1.54
O=c1c2cccc3c2c(nn1CN1CCOCC1)-c1ccccc1-3	-18.7	0.7	93.5*	-0.04
COc1ccc(CN(CC2CCC(C(=O)O)CC2)C(=S)Nc2cc(Cl)ccc2OC)cc1 (stereo not given)	.	7.7	.	.
O=C(NCc1ccccc1)C1=C[C@@H](c2csc3ccccc23)C[C@@H](OCCCCO)O1	.	10.8*	.	.
COc1ccc(-c2nc(CSCC(=O)N3CCc4ccccc43)c(C)o2)cc1OC	-14.9	4.7	26.8	-1.63
CCCOc1ccc(/C(O)=C2/C(=O)C(=O)N(c3cc(C)on3)C2c2ccc(C(=O)OC)cc2)cc1 (stereo not given)	-28.4	10.9*	2.3	0.4
O=C(NCc1ccccc1)C1=C[C@@H](C2CC2)C[C@@H](OCc2ccc(CO)cc2)O1	.	0.1	.	.
NS(=O)(=O)c1cccc(NC(=O)COC(=O)CN2C(=O)C3CC=CCC3C2=O)c1 (stereo not given)	.	1.4	.	.
SMILES	Yeast lifespan up	RAM inhibit	Yeast growth inh	SDO1 yeast rescue
CCOc1ccc(CC(=O)NNC(=S)NCCc2ccccc2)cc1	.	3.4	.	.
O=c1c(Cl)c(Nc2cccc(Cl)c2)cnn1-c1nc2ccccc2s1	-1.9	3.4	-43.6	-1.11
Cc1cc(C)cc(NC(=O)N2CCN(S(C)(=O)=O)CC2)c1	.	1.9	.	.
CCC(C)NC(=O)CS(=O)Cc1nc(-c2ccccc2C)oc1C (stereo not given)	-0.5	1.4	47.1*	0
COc1cc2[nH]c(=S)nc(NC3CCCC3)c2cc1OC	.	-0.5	.	.
COc1cc(/C=C/C(=O)O)cc(S(=O)(=O)N2CCc3ccccc3C2)c1OC	.	3.0	.	.
CC1(CCc2ccccc2)NC(=S)N(c2ccc(Cl)cc2)N1 (stereo not given)	-8.8	-0.1	97.5*	-2.02
Clc1ccc(CN(CC2CCCO2)C(c2cccs2)c2nnnn2C2CCCC2)cc1 (stereo not given)	-12.7	11.2*	-33.3	-0.36
C=Cc1ccc2c(c1)N(C)C(=C)S2	.	2.9	.	.
N#Cc1nc(Cc2ccccc2)oc1N1CCN(c2ccccc2)CC1	-7.8	4.5	-33.2	-0.75
Oc1c(CN2CCc3ccccc3C2)cc(Cl)c2cccnc12	-14.8	-1.7	98.7*	-2.11
O=C(COC(=O)CNS(=O)(=O)c1c(Cl)cccc1Cl)Nc1cccnc1Cl	4.8	1.8	-49.0	-0.17
COc1ccc(C=C(c2nc3ccccc3s2)c2nc3ccccc3s2)cc1O	-1.0	9.2*	-42.6	-1.22
CCNS(=O)(=O)c1ccc(NS(=O)(=O)c2cc(C)ccc2C)cc1	-2.3	0.2	-26.3	0.67
Cc1ccc(N(CCCCN2C(=O)c3ccccc3C2=O)C(=O)c2ccc(Cl)s2)cc1	0.6	4.1	-4.7	0.28
